In ChEMBL document CHEMBL4364279, “Design, synthesis, in-silico and biological evaluation of novel chalcone-O-carbamate derivatives as multifunctional agents for the treatment of Alzheimer's disease” (Eur J Med Chem, 2019):
Activity calls are given as the source filed them. The calls are words filed in the database; no cut-off is given here.

Assays:
Mus musculus [1] = experiment: Reversal of scopolamine-induced memory cognitive memory impairment in Kunming mouse assessed as change in spontaneous alteration behavior at 6 mg/kg, ig pretreated for 30 mins followed by scopolamine challenge and after 30 mins by Y-maze test (reference value: 45.6%); type: functional
Mus musculus [2] = experiment: Effect on total arm entries in Kunming mouse model of scopolamine-induced cognitive impairment in at 6 mg/kg, ig pretreated for 30 min followed by scopolamine challenge and measured after 30 mins by Y-maze test; type: ADME, organism-based; conditions: in vivo, po, 0.5 h
[3] = molecular target: Cholinesterase (Equus caballus) (UniProt P81908); experiment: Reversible inhibition of equine serum BuChE assessed as enzyme activity at 0.1 times IC50 using butyrylthiocholine iodide as substrate by Ellman's method relative to control; design: scale not given: the % may be the effect or the level left
Outline: (§1)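 Reversibility tested by recovery of equine serum BuChE activity after dilution of inhibitor, with activity monitored over time up to 240 min by the Ellman method (DTNB read at 412 nm). Activity expressed relative to untreated control. Three independent experiments.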

[4] = molecular target: Cholinesterase (Equus caballus) (UniProt P81908); experiment: Reversible inhibition of equine serum BuChE assessed as enzyme activity at 0.1 times IC50 using butyrylthiocholine iodide as substrate measured at 120 mins by Ellman's method relative to control; design: scale not given: the % may be the effect or the level left; outline: as §1
[5] = molecular target: Cholinesterase (Equus caballus) (UniProt P81908); experiment: Reversible inhibition of equine serum BuChE assessed as enzyme activity at IC50 using butyrylthiocholine iodide as substrate by Ellman's method relative to control; design: scale not given: the % may be the effect or the level left
[6] = molecular target: T1, Amine oxidase [flavin-containing] A (Homo sapiens, UniProt P21397); experiment: Inhibition of recombinant human MAO-A expressed in baculovirus infected BTI insect cells at 12.5 uM using kynuramine as substrate measured after 30 mins by fluorescence based assay relative to control; conditions: 0.5 h
T1 sequence (P21397 whole entry): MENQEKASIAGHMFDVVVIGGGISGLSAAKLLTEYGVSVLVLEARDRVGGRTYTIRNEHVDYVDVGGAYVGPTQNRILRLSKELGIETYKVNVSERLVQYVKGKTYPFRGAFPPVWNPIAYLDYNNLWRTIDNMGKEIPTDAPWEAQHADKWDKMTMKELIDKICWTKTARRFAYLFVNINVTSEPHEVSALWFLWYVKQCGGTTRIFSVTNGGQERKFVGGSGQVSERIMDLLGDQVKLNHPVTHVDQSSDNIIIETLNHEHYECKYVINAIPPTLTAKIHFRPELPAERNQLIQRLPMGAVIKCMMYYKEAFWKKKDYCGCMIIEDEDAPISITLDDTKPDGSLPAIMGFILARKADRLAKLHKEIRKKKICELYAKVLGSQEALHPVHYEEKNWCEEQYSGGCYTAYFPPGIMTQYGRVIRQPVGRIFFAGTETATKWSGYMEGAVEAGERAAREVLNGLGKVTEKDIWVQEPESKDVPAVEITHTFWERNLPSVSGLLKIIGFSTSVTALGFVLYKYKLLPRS

[7] = molecular target: Acetylcholinesterase (AChE) (Electrophorus electricus, UniProt O42275); experiment: Inhibition of electric eel AChE at 25 uM using acetylthiocholine iodide as substrate incubated for 15 mins by Ellman's method relative to control; conditions: electric eel acetylcholinesterase (isolated enzyme), probe acetylthiocholine iodide
Cholinesterase = Cholinesterase (Equus caballus, UniProt P81908); experiment: Inhibition of equine serum BuChE using S-butyrylthiocholine iodide as susbtrate preincubated for 6 mins followed by substrate addition measured up to 3 mins by Ellman's method
[8] = molecular target: T2, Amine oxidase [flavin-containing] B (Homo sapiens, UniProt P27338); experiment: biochemical; type: cell-based
T2 sequence (P27338 whole entry): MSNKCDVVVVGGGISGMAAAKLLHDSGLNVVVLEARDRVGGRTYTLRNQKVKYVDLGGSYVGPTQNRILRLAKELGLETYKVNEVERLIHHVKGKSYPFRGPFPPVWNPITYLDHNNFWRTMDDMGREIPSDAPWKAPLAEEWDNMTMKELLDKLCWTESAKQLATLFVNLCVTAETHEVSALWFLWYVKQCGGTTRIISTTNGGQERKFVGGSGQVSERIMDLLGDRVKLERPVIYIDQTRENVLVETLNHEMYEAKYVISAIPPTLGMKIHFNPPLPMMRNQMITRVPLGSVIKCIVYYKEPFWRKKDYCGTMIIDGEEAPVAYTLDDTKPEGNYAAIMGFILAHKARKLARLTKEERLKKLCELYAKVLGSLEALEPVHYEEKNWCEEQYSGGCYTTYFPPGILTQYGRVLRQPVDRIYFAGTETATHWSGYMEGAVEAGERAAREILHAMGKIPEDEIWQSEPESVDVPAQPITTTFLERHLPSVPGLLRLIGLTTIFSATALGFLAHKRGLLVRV

[9] = Antioxidant activity assessed as trolox equivalents of AAPH radical scavenging activity preincubated for 15 mins followed by AAPH addition and measured every minute for 90 mins by ORAC-FL assay; type: functional
[10] = molecular target: Amyloid-beta precursor protein (Homo sapiens) (UniProt P05067); experiment: Inhibition of self-induced amyloid beta (1 to 42) (unknown origin) aggregation at 25 uM after 24 hrs by thioflavin-T based fluorescence assay relative to control
PC-12 [11] = experiment: Neuroprotective activity against H2O2-induced cell death in rat PC12 cells assessed as cell viability at 1 uM pretreated for 2 hrs followed by H2O2 addition measured after 30 mins by MTT assay (reference value: 49.6%); type: functional; conditions: read-out: Activity
[12] = Metal chelating activity of the compound assessed as formation of Cu2+-compound complex at 37.5 uM after 30 mins by UV-vis absorption spectra analysis
Outline: (§2)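 Metal binding examined by plate-reader absorbance scan using CuCl2, ZnCl2, AlCl3, FeSO4, CuCl and Fe(NO3)3 as metal sources.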

[13] = Metal chelating activity of the compound assessed as formation of Al3+-compound complex at 37.5 uM after 30 mins by UV-vis absorption spectra analysis; outline: as §2
[14] = Metal chelating activity of the compound assessed as formation of Zn2+-compound complex at 37.5 uM after 30 mins by UV-vis absorption spectra analysis; outline: as §2
[15] = Metal chelating activity of the compound assessed as formation of Fe2+-compound complex at 37.5 uM after 30 mins by UV-vis absorption spectra analysis; outline: as §2
PC-12 [16] = experiment: Neuroprotective activity against H2O2-induced cell death in rat PC12 cells assessed as cell viability at 10 uM pretreated for 2 hrs followed by H2O2 addition measured after 30 mins by MTT assay (reference value: 49.6%); type: functional; conditions: read-out: Activity
in vitro = conditions: PAMPA, pH 7.4
[17] = Disaggregation of Cu2+ induced preformed fibrils of amyloid beta (1 to 42) (unknown origin) at 25 uM preincubated with Cu2+ for 24 hrs followed by compound addition and measured after 24 hrs by thioflavin-T based fluorescence assay relative to control
Outline: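 Aβ1-42 (25 µM) and Cu2+ (25 µM) preincubated at 37 °C for 24 h, then compound (25 µM) added and incubated a further 24 h at 37 °C. ThT (5 µM in 50 mM glycine-NaOH, pH 8.5) added; fluorescence at ex 446/em 490 nm, background subtracted, % vs no-compound control. Three independent experiments.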

[18] = Inhibition of Cu2+-induced amyloid beta (1 to 42 residues) (unknown origin) aggregation at 25 uM after 24 hrs by thioflavin-T based fluorescence assay relative to control
Outline: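 Aβ1-42 (25 µM) and Cu2+ (25 µM) incubated at 37 °C for 24 h with or without compound (25 µM). ThT (5 µM in 50 mM glycine-NaOH, pH 8.5) then added; fluorescence read at ex 446/em 490 nm. Inhibition = (1−IFi/IFc)×100 after background subtraction. Three independent experiments.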

[19] = molecular target: Cholinesterase (Equus caballus) (UniProt P81908); experiment: Inhibition of equine serum BuChE at 25 uM using S-butyrylthiocholine iodide as susbtrate preincubated for 6 mins followed by substrate addition measured up to 3 mins by Ellman's method

Sequence of Cholinesterase (P81908 whole entry): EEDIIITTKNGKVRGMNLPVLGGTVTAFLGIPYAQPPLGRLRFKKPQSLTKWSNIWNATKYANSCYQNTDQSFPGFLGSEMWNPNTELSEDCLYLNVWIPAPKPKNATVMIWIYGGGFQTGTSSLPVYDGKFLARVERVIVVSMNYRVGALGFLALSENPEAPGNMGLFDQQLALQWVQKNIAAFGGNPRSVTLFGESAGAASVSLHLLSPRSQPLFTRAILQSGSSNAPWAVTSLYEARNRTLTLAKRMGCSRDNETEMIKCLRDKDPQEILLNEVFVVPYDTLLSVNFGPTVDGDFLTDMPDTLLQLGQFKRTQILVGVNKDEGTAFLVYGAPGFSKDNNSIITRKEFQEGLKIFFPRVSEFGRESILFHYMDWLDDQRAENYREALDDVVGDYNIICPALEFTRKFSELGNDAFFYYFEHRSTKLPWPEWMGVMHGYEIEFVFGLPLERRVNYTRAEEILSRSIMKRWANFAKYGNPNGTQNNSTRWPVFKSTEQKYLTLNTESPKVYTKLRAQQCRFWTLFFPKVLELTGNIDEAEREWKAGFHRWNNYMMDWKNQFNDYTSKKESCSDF
Sequence of Cholinesterase (Equus caballus) (P81908 whole entry): as above
Sequence of Acetylcholinesterase (AChE) (O42275 whole entry): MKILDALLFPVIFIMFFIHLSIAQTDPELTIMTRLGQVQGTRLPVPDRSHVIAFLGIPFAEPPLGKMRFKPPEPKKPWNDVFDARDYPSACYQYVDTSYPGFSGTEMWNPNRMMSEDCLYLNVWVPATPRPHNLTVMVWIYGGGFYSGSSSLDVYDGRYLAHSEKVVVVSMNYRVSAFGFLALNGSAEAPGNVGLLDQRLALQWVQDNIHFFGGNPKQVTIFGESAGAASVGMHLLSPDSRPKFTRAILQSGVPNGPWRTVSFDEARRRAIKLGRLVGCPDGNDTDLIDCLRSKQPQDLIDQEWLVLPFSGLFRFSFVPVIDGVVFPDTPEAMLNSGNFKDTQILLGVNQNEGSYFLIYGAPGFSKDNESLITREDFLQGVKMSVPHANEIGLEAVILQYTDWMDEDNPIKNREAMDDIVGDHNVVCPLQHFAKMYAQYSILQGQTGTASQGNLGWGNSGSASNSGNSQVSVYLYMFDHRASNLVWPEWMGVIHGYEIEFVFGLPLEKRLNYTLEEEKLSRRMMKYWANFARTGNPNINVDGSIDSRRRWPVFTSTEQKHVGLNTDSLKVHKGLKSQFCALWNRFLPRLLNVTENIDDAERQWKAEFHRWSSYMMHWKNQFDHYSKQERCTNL
Sequence of Amyloid-beta precursor protein (Homo sapiens) (P05067 whole entry): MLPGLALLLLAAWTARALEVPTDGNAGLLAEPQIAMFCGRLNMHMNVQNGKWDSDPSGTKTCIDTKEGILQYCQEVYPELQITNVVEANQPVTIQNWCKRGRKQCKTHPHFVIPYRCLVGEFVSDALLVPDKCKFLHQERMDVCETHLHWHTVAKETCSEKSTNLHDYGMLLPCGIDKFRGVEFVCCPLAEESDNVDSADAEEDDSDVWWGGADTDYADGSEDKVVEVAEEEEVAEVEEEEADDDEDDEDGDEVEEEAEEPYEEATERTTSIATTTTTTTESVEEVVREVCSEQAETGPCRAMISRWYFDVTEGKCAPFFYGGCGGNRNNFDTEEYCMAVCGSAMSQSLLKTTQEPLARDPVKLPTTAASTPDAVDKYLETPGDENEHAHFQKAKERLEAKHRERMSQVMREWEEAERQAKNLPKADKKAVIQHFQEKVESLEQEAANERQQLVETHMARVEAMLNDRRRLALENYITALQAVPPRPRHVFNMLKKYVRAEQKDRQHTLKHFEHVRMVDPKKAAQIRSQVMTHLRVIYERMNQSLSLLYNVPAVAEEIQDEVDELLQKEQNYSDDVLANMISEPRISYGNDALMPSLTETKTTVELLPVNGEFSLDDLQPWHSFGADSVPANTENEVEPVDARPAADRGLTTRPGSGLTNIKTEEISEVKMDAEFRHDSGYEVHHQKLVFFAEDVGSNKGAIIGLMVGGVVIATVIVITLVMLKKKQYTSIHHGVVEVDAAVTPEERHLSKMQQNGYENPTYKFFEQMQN

Structure (SMILES) | inhibition at 12.5 µM [6] [%] | inhibition at 0.25 h, 25 µM [7] [%] | IC50 (Cholinesterase) [µM] | IC50 [8] [µM] | Activity [9] [µMequiv/µM] | inhibition [10] [%] | further results
CCN(C)C(=O)Oc1cccc([C@H](C)N(C)C)c1 [RIVASTIGMINE] |  |  |  |  |  |  | Activity (Mus musculus [1]): 65.3%; Activity (Mus musculus [2]): Non-Toxic; Activity [3]: 46.9%; Activity [4]: 71.6%; Activity [5]: 49.8%
O=C(/C=C/c1cccc(OC(=O)N(c2ccccc2)c2ccccc2)c1)c1ccccc1O | 18.2 | 18.9 | 56.2 | 4.9 | 1.1 |  | 
O=C(/C=C/c1cccc(OC(=O)N2CCOCC2)c1)c1ccccc1OC(=O)N1CCOCC1 | 20.9 | 20.8 | 2 | 5.2 | 0.32 | 49.2 | 
CN(C)C(=O)Oc1cccc(/C=C/C(=O)c2ccccc2OC(=O)N(C)C)c1 | 18.9 | 11.7 | 4.5 | 2.9 | 0.32 |  | 
CCN(C)C(=O)Oc1cccc(/C=C/C(=O)c2ccccc2OC(=O)N(C)CC)c1 | 28.4 | 35.4 | 1.2 | 3.7 | 0.35 | 53.1 | viability at 1 µM (PC-12 [11]): 53.7%; Activity [12]: inactive; Activity [13]: inactive; Activity [14]: inactive; Activity [15]: inactive; Activity [3]: 50.7%; viability at 10 µM (PC-12 [16]): 63.2%; Activity [4]: 70.9%; Papp at 100 ug/ml (in vitro): 23.1 ×10⁻⁶ cm/s; Activity [5]: 49.7%
O=C(/C=C/c1cccc(OC(=O)N2CCOCC2)c1)c1ccccc1O | 17.4 | 24.3 | 5.1 | 3.1 | 1.2 |  | 
O=C(/C=C/c1cccc(OC(=O)N(c2ccccc2)c2ccccc2)c1)c1ccccc1OC(=O)N(c1ccccc1)c1ccccc1 | 18.2 | 27.1 | 42.6 | 6.3 | 0.33 |  | 
CCN(CC)C(=O)Oc1cccc(/C=C/C(=O)c2ccccc2OC(=O)N(CC)CC)c1 | 21.1 | 21.9 | 3.1 | 3.3 | 0.31 | 51.5 | 
CON(C)C(=O)Oc1cccc(/C=C/C(=O)c2ccccc2OC(=O)N(C)OC)c1 | 10.3 | 45.4 | 1.5 | 4.6 | 0.32 | 49.9 | 
COc1cc2c(cc1OC)C(=O)C(CC1CCN(Cc3ccccc3)CC1)C2 (stereo unspecified) |  |  |  |  |  |  | Activity [4]: 104%; Activity [5]: 54.1%
CON(C)C(=O)Oc1cccc(/C=C/C(=O)c2ccccc2O)c1 | 33.8 | 30.4 | 3.2 | 2.6 | 1.2 | 61.4 | 
COc1cc(/C=C/C(=O)CC(=O)/C=C/c2ccc(O)c(OC)c2)ccc1O |  |  |  |  |  |  | Activity [17]: 58.2%; inhibition [18]: 73.4%
CN(C)C(=O)Oc1cccc(/C=C/C(=O)c2ccccc2O)c1 | 19.9 | 28.8 | 2.51 | 0.8 | 1.1 | 60.2 | 
CCN(CC)C(=O)Oc1cccc(/C=C/C(=O)c2ccccc2O)c1 | 38.1 | 16.9 | 4.8 | 1.8 | 1.3 |  | 
O=C(/C=C/c1cccc(O)c1)c1ccccc1O | 28.1 | 23.3 |  | 1.1 | 2.6 | 70.6 | inhibition [19]: 28.9%
